Reference: ChEMBL document CHEMBL1671779, “In vivo trypanosomicidal activity of imidazole- or pyrazole-based benzo[g]phthalazine derivatives against acute and chronic phases of Chagas disease” (J Med Chem, 2011)
pIC50: −log10 of the molar value. Activity calls are given as the source filed them.

What was measured:
[1] = system: Trypanosoma cruzi; experiment: Effect on metabolic excretion in epimastigotes of Trypanosoma cruzi assessed as L-alanine excretion level at IC25 concentration after 72 hrs by nuclear magnetic resonance spectroscopy analysis; assay type: ADME, organism-based
Summary of the method: (§1)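 Epimastigote cultures started at 5 × 10^5 cells/mL and given drug at IC25, 72 h at 28 °C. Excreted metabolites assessed by 1H NMR of spent medium, compared with cell-free medium.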

[2] = system: Trypanosoma cruzi; experiment: Antitrypanosomal activity against trypomastigote of Trypanosoma cruzi infected in BALB/c mouse assessed as increase of host survival at 1 mg/kg, ip for 5 days administered 7 days after infection; assay type: functional
Summary of the method: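 Female BALB/c mice (6-8 weeks, 25-30 g) in groups of five were infected intraperitoneally with T. cruzi metacyclic forms, with circulating parasites confirmed on day 5 by microhematocrit. They were dosed intraperitoneally at 1 mg/kg/day for five consecutive days (days 7-12 post-infection) and compared with infected untreated and uninfected controls. Deaths were recorded every two days.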

[3] = system: Mus musculus; experiment: Toxicity in BALB/c mouse assessed as mortality at 5 mg/kg, ip; assay type: organism-based; parameters: dose 5 mg/kg, route intraperitoneal; conditions: in vivo
[4] = system: Trypanosoma cruzi; experiment: Antitrypanosomal activity against epimastigotes of Trypanosoma cruzi assessed as change in ultrastructural morphological changes at IC25 concentration after 72 hrs by transmission electron microscopy; assay type: functional, organism-based
Summary of the method: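 Epimastigotes at 5 × 10^6 cells/mL cultured with drug at IC25 for 72 h. Pelleted at 400g, washed in PBS, then fixed in 2% formaldehyde-glutaraldehyde in 0.05 M cacodylate pH 7.4 for 2 h at 4 °C before transmission electron microscopy.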

[5] = system: Trypanosoma cruzi; experiment: Effect on metabolic excretion in epimastigotes of Trypanosoma cruzi assessed as succinate excretion level at IC25 concentration after 72 hrs by nuclear magnetic resonance spectroscopy analysis; assay type: ADME, organism-based; summary of the method: as §1
[6] = system: Mus musculus; experiment: Toxicity in Trypanosoma cruzi infected BALB/c mouse assessed as lymphocytic infiltration at 5 mg/kg, ip administered 90 days after postinfection by conventional light microscopic analysis; assay type: organism-based; parameters: dose 5 mg/kg, route intraperitoneal; conditions: in vivo, 2160 h
Summary of the method: (§2)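 Livers of infected mice dosed at 5 mg/kg, examined at 90 days post-infection. Paraffin sections 4–5 μm, stained with Giemsa, H&E and Masson's trichrome. Slides coded for blinded light microscopy, ≥30 fields per slide. Alterations scored 0–5.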

[7] = system: Trypanosoma cruzi; experiment: Antitrypanosomal activity against trypomastigote of Trypanosoma cruzi infected in BALB/c mouse assessed as reduction of anti-Trypanosoma cruzi antibody level at 1 mg/kg, ip qd for 5 days measured after 120 days postinfection by ELISA; assay type: functional; conditions: route intraperitoneal
Summary of the method: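 Female BALB/c mice (6–8 weeks, 25–30 g; groups of four for serology) infected ip with 3 × 10^3 metacyclic forms. Dosed 1 mg/kg/day ip for five consecutive days, days 7–12 post-infection. Sera diluted 1:100 tested by ELISA against soluble T. cruzi epimastigote Fe-SOD antigen at days 40 and 120. Read at 490 nm; cutoff is negative-control mean + 3 SD.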

[8] = system: Mus musculus; experiment: Toxicity in Trypanosoma cruzi infected BALB/c mouse assessed as hepatic destruction at 5 mg/kg, ip administered 90 days after postinfection by conventional light microscopic analysis; assay type: organism-based; parameters: dose 5 mg/kg, route intraperitoneal; conditions: in vivo, 2160 h; summary of the method: as §2
[9] = Inhibition of Trypanosoma cruzi iron superoxide dismutase assessed as inhibition of NADPH reduction
Summary of the method: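 Maracay epimastigotes sonicated in sucrose/Tris/EDTA buffer, pH 7.8. Clarified supernatant taken through 35–85% ammonium sulfate cut, then desalted into 20 mM phosphate pH 7.8 with 1 mM EDTA. Activity measured by NAD(P)H oxidation; 1 U gives 50% inhibition of the rate. Compounds at 1, 10, 25, 50, 100 μM. IC50 by linear regression; five determinations; Newman-Keuls test.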

[10] = biological target: Superoxide dismutase [Cu-Zn] (Homo sapiens, UniProt P00441); experiment: Inhibition of human Cu-Zn superoxide dismutase assessed as inhibition of NADPH reduction
Summary of the method: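 Human erythrocyte CuZn-SOD, purchased, assayed by NAD(P)H oxidation; 1 U gives 50% inhibition of the rate. Compounds at 1, 10, 25, 50, 100 μM. IC50 by linear regression; five determinations; Newman-Keuls test.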

[11] = system: Trypanosoma cruzi; experiment: Antitrypanosomal activity against trypomastigote of Trypanosoma cruzi infected in BALB/c mouse assessed as reduction of parasitemia at 1 mg/kg, ip for 5 days measured after 40 days postinfection; assay type: functional, organism-based; parameters: dose 1 mg/kg
Summary of the method: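 Female BALB/c mice (6–8 weeks, 25–30 g), groups of five, infected ip with 3 × 10^3 metacyclic forms. Dosed 1 mg/kg/day ip for days 7–12 post-infection. Tail blood (5 μL) diluted 1:15 in citrate/lysis buffer pH 7.2; parasites counted in Neubauer chamber; deaths recorded every two days.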

[12] = system: Trypanosoma cruzi; experiment: Effect on metabolic excretion in epimastigotes of Trypanosoma cruzi assessed as acetate excretion level at IC25 concentration after 72 hrs by nuclear magnetic resonance spectroscopy analysis; assay type: ADME, organism-based; summary of the method: as §1
[13] = system: Trypanosoma cruzi; experiment: Antitrypanosomal activity against Trypanosoma cruzi infected in african green monkey Vero cells assessed as reduction of trypomastigote number per infected cell at IC25 after 10 days relative to control; assay type: functional; parameters: scale not given: the % may be the effect or the level left
[14] = system: Trypanosoma cruzi; experiment: Antitrypanosomal activity against Trypanosoma cruzi infected in african green monkey Vero cells assessed as reduction of amastigote number per infected cell at IC25 after 10 days relative to control; assay type: functional; parameters: scale not given: the % may be the effect or the level left
Summary of the method: (§3)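 Vero cells seeded at 1 × 10^5 cells/well on coverslips and grown 2 days in MEM at 37 °C, 5% CO2. Infected with metacyclic forms at 10:1, obtained by culture in modified Grace's medium at 28 °C for 12 days. Drug present 6 h, then removed by washing; cultures grown 10 days with medium renewed every 48 h. Methanol-fixed, Giemsa-stained; >100 host cells counted; means of four determinations.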

[15] = system: Trypanosoma cruzi; experiment: Antitrypanosomal activity against Trypanosoma cruzi infected in african green monkey Vero cells assessed as reduction of parasite infection rate at IC25 after 10 days; assay type: functional; parameters: scale not given: the % may be the effect or the level left; summary of the method: as §3
[16] = Selectivity index, ratio of IC50 for african green monkey Vero cells to IC50 for epimastigote of Trypanosoma cruzi Maracay; assay type: toxicity, cell-based; conditions: read-out: Selectivity Index
[17] = system: Trypanosoma cruzi; experiment: Effect on metabolic excretion in epimastigotes of Trypanosoma cruzi assessed as lactate excretion level at IC25 concentration after 72 hrs by nuclear magnetic resonance spectroscopy analysis; assay type: ADME, organism-based; summary of the method: as §1
[18] = system: Trypanosoma cruzi; experiment: Effect on metabolic excretion in epimastigotes of Trypanosoma cruzi assessed as malate excretion level at IC25 concentration after 72 hrs by nuclear magnetic resonance spectroscopy analysis; assay type: ADME, organism-based
[19] = system: Trypanosoma cruzi; experiment: Antitrypanosomal activity against epimastigote of Trypanosoma cruzi Maracay after 72 hrs; assay type: functional, organism-based
Summary of the method: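 Maracay strain epimastigotes in exponential phase, obtained in NNN medium with MEM and 20% inactivated FBS and then kept in monophasic MTL culture. Seeded at 2 × 10^6 parasites/mL with 1, 10, 25, 50 or 100 μM compound (0.01% DMSO). Parasites counted by Neubauer hemocytometer at 72 h; IC50 derived.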

[20] = system: Vero; experiment: Cytotoxicity against african green monkey Vero cells after 72 hrs by trypan blue assay; assay type: cell-based; conditions: Chlorocebus sabaeus
Summary of the method: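 Vero cells in MEM with 10% inactivated FCS, pH 7.2, 37 °C, 5% CO2. Seeded at 1 × 10^5 cells/mL and grown 2 days, then exposed 72 h to 1, 10, 25, 50 or 100 μM. Viability scored by trypan blue (0.1%) relative to control; IC50 obtained by linear regression.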

[21] = system: Mus musculus; experiment: Toxicity in Trypanosoma cruzi infected BALB/c mouse assessed as small interstitial hemorrhage at 5 mg/kg, ip administered 90 days after postinfection by conventional light microscopic analysis; assay type: organism-based; parameters: dose 5 mg/kg, route intraperitoneal; conditions: in vivo, 2160 h; summary of the method: as §2
[22] = system: Mus musculus; experiment: Toxicity in Trypanosoma cruzi infected BALB/c mouse assessed as lymphocytic infiltration in portal tracts at 5 mg/kg, ip administered 90 days after postinfection by conventional light microscopic analysis; assay type: organism-based; parameters: dose 5 mg/kg, route intraperitoneal; conditions: in vivo, 2160 h; summary of the method: as §2

Sequence of Superoxide dismutase [Cu-Zn] (P00441 whole entry): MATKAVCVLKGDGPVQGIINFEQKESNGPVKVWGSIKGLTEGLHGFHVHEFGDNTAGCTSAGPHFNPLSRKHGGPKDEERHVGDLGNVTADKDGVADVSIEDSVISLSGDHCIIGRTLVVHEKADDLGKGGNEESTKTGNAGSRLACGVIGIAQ

| Structure (SMILES) | Activity [1] [%] | Activity [2] | Activity [3] | Activity [4] | Activity [5] [%] | deltaA [7] [absorbance units] | pIC50 [9] | pIC50 [10] | Activity [11] | Activity [12] [%] | Activity [13] [%] | Activity [14] [%] | Activity [15] [%] | further results |
| --- | --- | --- | --- | --- | --- | --- | --- | --- | --- | --- | --- | --- | --- | --- |
| Clc1nnc(NCCc2c[nH]cn2)c2cc3ccccc3cc12 | 22 | Active | Non-toxic | Active | -37 | -0.076 | 5.03 | 3.10 | Active | -18 |  |  |  | Activity [6]: Toxic; Activity [8]: Toxic |
| O=C(Cn1ccnc1[N+](=O)[O-])NCc1ccccc1 [BENZNIDAZOLE] |  |  |  |  |  | 0.11 |  |  |  |  | 43 | 15 | 39 | Activity ([2]; route intraperitoneal): 80% |
| c1ccc2cc3c(Nc4ccn[nH]4)nnc(Nc4ccn[nH]4)c3cc2c1 [1,4-BIS(3'-PYRAZOLYLAMINO)BENZO[G]PHTHALAZINE] |  |  | Non-toxic |  | -24 |  |  | 4.02 |  |  |  |  |  | selectivity ratio [16]: 2.99; Activity [17]: -55%; Activity [18]: 100% |
| c1ccc2cc3c(Nc4cc[nH]n4)nnc(Nc4cc[nH]n4)c3cc2c1 [1,4-BIS(3'-PYRAZOLYLAMINO)BENZO[G]PHTHALAZINE] |  | Active |  | Active |  | 0.138 | 4.64 |  | Active |  | 53 | 40 | 63 | pIC50 [19]: 4.48; pIC50 [20]: 4.01 |
| c1ccc2cc3c(NCCc4cnc[nH]4)nnc(NCCc4cnc[nH]4)c3cc2c1 | 35 |  | Non-toxic |  | -39 |  |  | 3.44 |  | -30 |  |  |  |  |
| Clc1nnc(Nc2cc[nH]n2)c2cc3ccccc3cc12 |  | Active | Non-toxic | Active | 27 | -0.228 | 4.76 | 3.99 | Active | -36 | 63 | 56 | 68 | Activity [21]: Toxic; selectivity ratio [16]: 7.58; pIC50 [19]: 4.76; Activity [22]: Toxic; Activity [17]: -61%; pIC50 [20]: 3.88 |
| c1ccc2cc3c(NCCCn4ccnc4)nnc(NCCCn4ccnc4)c3cc2c1 | 43 | Active | Non-toxic |  | -27 | 0.266 | 4.55 | 4.17 | Active | -22 |  |  |  |  |
| Clc1nnc(NCCCn2ccnc2)c2cc3ccccc3cc12 | 61 | Active | Non-toxic | Active | -49 | -0.151 | 5.89 | 3.89 | Active | -26 |  |  |  |  |
| c1ccc2cc3c(NCCc4c[nH]cn4)nnc(NCCc4c[nH]cn4)c3cc2c1 |  | Active |  | Active |  | 0.044 | 4.53 |  | Active |  |  |  |  |  |
